{"source": "ChEMBL document CHEMBL4002615", "about": "“Investigation of piperazine benzamides as human β3 adrenergic receptor agonists for the treatment of overactive bladder” (Bioorg Med Chem Lett, 2017)", "key": {"Canis familiaris [1]": {"test_system": "Canis familiaris", "test": "Unbound dose normalized AUC in dog at 2 mg/kg, po", "type": "ADME, organism-based, Canis lupus familiaris", "details": "in vivo; call rule not given here"}, "[2]": {"test": "Oral bioavailability in dog at 2 mg/kg", "type": "ADME, organism-based, Canis lupus familiaris", "details": "in vivo"}, "[3]": {"test": "Half life in dog at 0.5 mg/kg, iv or 2 mg/kg, po", "type": "ADME, organism-based, Canis lupus familiaris", "details": "in vivo"}, "[4]": {"test": "Stability in rhesus monkey liver microsomes assessed as parent compound remaining after 45 mins", "type": "ADME, Macaca mulatta, microsome", "details": "read-out: Stability"}, "[5]": {"test": "Oral bioavailability in rhesus monkey at 2 mg/kg", "type": "ADME, organism-based, Macaca mulatta", "details": "in vivo"}, "[6]": {"test": "Unbound fraction in rat at 1 mg/kg, iv or 2 mg/kg, po", "type": "ADME, organism-based", "details": "in vivo"}, "Rattus norvegicus [7]": {"test_system": "Rattus norvegicus", "test": "Induction of nor-epinephrine efflux in medial prefrontal cortex of rat at 100 mg/kg, po measured 1 hr post dose by microdialysis method relative to control", "type": "ADME, organism-based", "details": "in vivo"}, "[8]": {"test": "Stability in human liver microsomes assessed as parent compound remaining after 45 mins", "type": "ADME, microsome", "details": "read-out: Stability"}, "[9]": {"test": "Plasma clearance in dog at 0.5 mg/kg, iv or 2 mg/kg, po", "type": "ADME, organism-based, Canis lupus familiaris"}, "[10]": {"target": "Sodium channel protein type 5 subunit alpha (Homo sapiens, UniProt Q14524)", "sequence (Q14524 whole entry)": "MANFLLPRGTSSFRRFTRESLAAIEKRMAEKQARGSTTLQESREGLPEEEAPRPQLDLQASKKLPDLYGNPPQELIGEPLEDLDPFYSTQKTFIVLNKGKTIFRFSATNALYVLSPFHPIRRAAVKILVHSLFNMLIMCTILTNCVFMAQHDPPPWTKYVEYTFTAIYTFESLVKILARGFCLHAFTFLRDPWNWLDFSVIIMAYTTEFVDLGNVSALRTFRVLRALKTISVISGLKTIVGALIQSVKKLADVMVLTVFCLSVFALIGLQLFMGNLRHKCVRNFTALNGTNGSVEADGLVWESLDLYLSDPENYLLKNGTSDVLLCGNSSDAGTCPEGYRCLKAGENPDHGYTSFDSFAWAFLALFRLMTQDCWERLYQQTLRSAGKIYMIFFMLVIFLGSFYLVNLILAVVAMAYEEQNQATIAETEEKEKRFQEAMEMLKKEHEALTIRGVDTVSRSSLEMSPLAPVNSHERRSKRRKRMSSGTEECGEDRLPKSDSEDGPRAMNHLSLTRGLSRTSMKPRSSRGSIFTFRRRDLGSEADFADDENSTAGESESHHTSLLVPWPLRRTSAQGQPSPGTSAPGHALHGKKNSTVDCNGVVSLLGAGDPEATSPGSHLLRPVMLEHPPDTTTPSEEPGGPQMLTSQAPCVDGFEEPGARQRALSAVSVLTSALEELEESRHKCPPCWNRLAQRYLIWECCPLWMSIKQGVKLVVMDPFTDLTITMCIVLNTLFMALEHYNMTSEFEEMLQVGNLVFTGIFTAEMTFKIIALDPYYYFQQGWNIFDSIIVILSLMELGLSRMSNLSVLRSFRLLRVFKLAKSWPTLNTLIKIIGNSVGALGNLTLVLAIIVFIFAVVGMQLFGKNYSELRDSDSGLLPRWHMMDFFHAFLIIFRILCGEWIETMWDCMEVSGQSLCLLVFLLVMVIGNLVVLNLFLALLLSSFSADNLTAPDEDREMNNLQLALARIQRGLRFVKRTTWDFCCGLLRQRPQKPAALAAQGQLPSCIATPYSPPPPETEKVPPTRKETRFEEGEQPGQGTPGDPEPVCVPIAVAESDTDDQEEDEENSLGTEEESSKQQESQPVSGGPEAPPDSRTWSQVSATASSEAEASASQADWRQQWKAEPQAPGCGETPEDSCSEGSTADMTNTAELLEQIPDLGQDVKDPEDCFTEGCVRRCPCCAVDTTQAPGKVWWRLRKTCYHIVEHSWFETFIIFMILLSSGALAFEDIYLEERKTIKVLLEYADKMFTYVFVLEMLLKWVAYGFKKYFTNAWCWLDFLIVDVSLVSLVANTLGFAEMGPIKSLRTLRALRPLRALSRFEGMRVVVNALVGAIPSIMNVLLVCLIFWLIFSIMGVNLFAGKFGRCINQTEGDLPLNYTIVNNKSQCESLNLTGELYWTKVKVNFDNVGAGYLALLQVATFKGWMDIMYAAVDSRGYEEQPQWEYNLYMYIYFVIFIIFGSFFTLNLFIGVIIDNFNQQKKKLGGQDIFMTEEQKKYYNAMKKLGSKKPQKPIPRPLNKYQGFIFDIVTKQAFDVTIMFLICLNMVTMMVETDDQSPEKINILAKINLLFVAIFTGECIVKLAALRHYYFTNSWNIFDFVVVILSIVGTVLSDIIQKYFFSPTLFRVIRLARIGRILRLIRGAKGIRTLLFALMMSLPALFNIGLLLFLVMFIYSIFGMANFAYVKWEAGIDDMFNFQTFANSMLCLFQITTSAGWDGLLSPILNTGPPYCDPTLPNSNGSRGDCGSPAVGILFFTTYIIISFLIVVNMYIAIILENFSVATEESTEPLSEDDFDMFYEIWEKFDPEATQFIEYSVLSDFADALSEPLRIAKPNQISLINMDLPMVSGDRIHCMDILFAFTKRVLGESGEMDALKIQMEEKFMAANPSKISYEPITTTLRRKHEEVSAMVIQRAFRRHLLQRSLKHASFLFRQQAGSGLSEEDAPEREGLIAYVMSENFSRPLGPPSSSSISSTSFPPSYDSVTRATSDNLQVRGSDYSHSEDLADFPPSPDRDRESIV", "test": "Inhibition of human Nav1.5 by electrophysiology method"}, "[11]": {"target": "Sodium-dependent noradrenaline transporter (Homo sapiens, UniProt P23975)", "sequence (P23975 whole entry)": "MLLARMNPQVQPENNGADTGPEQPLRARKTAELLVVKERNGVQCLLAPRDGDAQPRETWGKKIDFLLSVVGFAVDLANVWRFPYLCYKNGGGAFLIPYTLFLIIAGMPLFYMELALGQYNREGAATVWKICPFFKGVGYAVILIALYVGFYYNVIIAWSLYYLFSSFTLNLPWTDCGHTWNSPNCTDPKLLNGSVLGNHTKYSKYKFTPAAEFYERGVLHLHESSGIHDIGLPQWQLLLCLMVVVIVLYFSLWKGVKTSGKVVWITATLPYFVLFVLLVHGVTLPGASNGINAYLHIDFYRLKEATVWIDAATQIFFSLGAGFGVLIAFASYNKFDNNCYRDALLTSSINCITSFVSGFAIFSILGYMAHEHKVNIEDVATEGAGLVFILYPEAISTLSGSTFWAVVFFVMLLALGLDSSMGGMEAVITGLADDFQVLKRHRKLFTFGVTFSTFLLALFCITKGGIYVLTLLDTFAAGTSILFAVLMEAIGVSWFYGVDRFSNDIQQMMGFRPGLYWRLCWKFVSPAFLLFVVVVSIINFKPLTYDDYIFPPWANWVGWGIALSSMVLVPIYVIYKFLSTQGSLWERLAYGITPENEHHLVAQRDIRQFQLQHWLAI", "test": "Inhibition of NET (unknown origin) expressed in HEK293 cells assessed as reduction in norepinephrine reuptake", "type": "cell-based"}, "Rattus norvegicus [12]": {"test_system": "Rattus norvegicus", "test": "Total dose normalized AUC in rat 2 mg/kg, po", "type": "ADME, organism-based", "details": "in vivo"}, "[13]": {"test": "Stability in rat liver microsomes assessed as parent compound remaining after 45 mins", "type": "ADME, microsome", "details": "read-out: Stability"}, "[14]": {"test": "Volume of distribution in dog at 0.5 mg/kg, iv or 2 mg/kg, po", "type": "ADME, organism-based, Canis lupus familiaris", "details": "in vivo"}, "[15]": {"test": "Volume of distribution in rat at 1 mg/kg, iv or 2 mg/kg, po", "type": "ADME, organism-based", "details": "in vivo"}, "Rattus norvegicus [16]": {"test_system": "Rattus norvegicus", "test": "Unbound dose normalized AUC in rat 2 mg/kg, po", "type": "ADME, organism-based", "details": "in vivo"}, "[17]": {"test": "Unbound fraction in rhesus monkey at 0.5 mg/kg, iv or 2 mg/kg, po", "type": "ADME, organism-based, Macaca mulatta", "details": "in vivo"}, "[18]": {"test": "Half life in rhesus monkey at 0.5 mg/kg, iv or 2 mg/kg, po", "type": "ADME, organism-based, Macaca mulatta", "details": "in vivo"}, "Canis familiaris [19]": {"test_system": "Canis familiaris", "test": "Unbound clearance in dog at 0.5 mg/kg, iv or 2 mg/kg, po", "type": "ADME, organism-based, Canis lupus familiaris", "details": "in vivo"}, "Rattus norvegicus [20]": {"test_system": "Rattus norvegicus", "test": "In vivo agonist activity at beta3-AR in po dosed rat", "type": "functional, organism-based"}, "[21]": {"test": "Plasma clearance in rhesus monkey at 0.5 mg/kg, iv or 2 mg/kg, po", "type": "ADME, organism-based, Macaca mulatta"}, "Canis familiaris [22]": {"test_system": "Canis familiaris", "test": "Total dose normalized AUC in dog at 2 mg/kg, po", "type": "ADME, organism-based, Canis lupus familiaris", "details": "in vivo"}, "[23]": {"test": "Stability in rhesus monkey hepatocytes assessed as parent compound remaining up to 60 mins", "type": "ADME, cell-based, Macaca mulatta, Hepatocyte", "details": "read-out: Stability"}, "[24]": {"target": "Voltage-gated inwardly rectifying potassium channel KCNH2 (Homo sapiens, UniProt Q12809)", "sequence (Q12809 whole entry)": "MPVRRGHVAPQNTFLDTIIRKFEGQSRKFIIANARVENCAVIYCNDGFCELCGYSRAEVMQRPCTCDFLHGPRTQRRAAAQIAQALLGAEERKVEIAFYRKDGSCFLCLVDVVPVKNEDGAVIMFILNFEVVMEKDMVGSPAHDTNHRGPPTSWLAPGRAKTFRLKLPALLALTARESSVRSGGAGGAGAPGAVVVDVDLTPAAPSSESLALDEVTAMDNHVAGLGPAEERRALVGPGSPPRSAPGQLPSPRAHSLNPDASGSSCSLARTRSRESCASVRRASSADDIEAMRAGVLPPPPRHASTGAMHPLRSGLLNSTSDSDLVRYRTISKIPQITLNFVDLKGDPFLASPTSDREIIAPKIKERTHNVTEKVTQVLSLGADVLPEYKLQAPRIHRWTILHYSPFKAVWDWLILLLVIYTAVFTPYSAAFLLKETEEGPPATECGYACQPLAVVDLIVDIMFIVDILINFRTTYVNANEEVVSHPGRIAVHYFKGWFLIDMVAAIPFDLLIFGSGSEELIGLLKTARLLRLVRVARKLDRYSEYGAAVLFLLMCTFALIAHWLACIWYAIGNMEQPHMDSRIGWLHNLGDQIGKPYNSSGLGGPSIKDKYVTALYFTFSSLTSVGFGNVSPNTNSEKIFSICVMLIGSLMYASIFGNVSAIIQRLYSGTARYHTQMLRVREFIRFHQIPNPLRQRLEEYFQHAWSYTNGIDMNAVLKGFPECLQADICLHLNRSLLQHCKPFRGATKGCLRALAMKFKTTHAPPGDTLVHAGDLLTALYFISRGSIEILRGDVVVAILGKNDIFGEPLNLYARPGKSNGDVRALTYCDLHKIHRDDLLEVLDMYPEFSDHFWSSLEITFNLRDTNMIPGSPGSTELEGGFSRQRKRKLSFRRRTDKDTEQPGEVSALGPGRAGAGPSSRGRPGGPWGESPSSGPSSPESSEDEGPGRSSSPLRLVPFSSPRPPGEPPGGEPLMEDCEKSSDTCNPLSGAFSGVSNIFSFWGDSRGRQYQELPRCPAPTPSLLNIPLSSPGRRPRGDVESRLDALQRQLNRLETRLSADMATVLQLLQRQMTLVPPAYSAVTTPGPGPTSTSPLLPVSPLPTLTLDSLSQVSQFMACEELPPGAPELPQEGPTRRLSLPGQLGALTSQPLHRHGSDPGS", "test": "Inhibition of human ERG"}, "[25]": {"target": "Beta-2 adrenergic receptor (Homo sapiens, UniProt P07550)", "sequence (P07550 whole entry)": "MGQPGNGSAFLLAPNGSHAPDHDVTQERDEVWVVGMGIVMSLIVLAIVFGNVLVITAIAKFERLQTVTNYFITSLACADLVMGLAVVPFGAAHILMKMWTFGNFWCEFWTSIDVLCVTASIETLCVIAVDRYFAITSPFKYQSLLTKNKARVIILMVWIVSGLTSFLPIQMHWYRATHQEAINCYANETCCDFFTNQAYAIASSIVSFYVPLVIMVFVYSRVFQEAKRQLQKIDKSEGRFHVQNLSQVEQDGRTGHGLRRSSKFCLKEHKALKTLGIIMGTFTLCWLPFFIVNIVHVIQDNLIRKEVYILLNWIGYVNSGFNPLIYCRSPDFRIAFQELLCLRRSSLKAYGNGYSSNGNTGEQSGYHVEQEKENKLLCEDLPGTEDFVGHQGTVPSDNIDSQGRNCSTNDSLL", "test": "Activity at human beta2 adrenergic receptor"}, "[26]": {"test": "Volume of distribution in rhesus monkey at 0.5 mg/kg, iv or 2 mg/kg, po", "type": "ADME, organism-based, Macaca mulatta", "details": "in vivo"}, "Rhesus monkey [27]": {"test_system": "Rhesus monkey", "test": "Unbound clearance in rhesus monkey at 0.5 mg/kg, iv or 2 mg/kg, po", "type": "ADME, organism-based, Macaca mulatta", "details": "in vivo"}, "[28]": {"test": "Plasma clearance in rat at 1 mg/kg, iv or 2 mg/kg, po", "type": "ADME, organism-based"}, "[29]": {"test": "Unbound fraction in dog at 0.5 mg/kg, iv or 2 mg/kg, po", "type": "ADME, organism-based, Canis lupus familiaris", "details": "in vivo"}, "Rhesus monkey [30]": {"test_system": "Rhesus monkey", "test": "Total dose normalized AUC in rhesus monkey at 2 mg/kg, po", "type": "ADME, organism-based, Macaca mulatta", "details": "in vivo"}, "[31]": {"test": "Stability in dog liver microsomes assessed as parent compound remaining after 45 mins", "type": "ADME, Canis lupus familiaris, microsome", "details": "read-out: Stability"}, "Rattus norvegicus [32]": {"test_system": "Rattus norvegicus", "test": "Unbound clearance in rat at 1 mg/kg, iv or 2 mg/kg, po", "type": "ADME, organism-based", "details": "in vivo"}, "[33]": {"target": "T1, Beta-3 adrenergic receptor (Homo sapiens, UniProt P13945)", "test": "Agonist activity at human beta3 adrenergic receptor relative to R-(-)-isoproterenol"}, "[34]": {"test": "Stability in rat hepatocytes assessed as parent compound remaining up to 60 mins", "type": "ADME, cell-based, Hepatocyte", "details": "read-out: Stability"}, "[35]": {"target": "T1, Beta-3 adrenergic receptor", "test": "Agonist activity at human beta3 adrenergic receptor", "how_it_was_run": "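Human β3 receptor agonist EC50 given as the mean of at least two experiments.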"}, "Rhesus monkey [36]": {"test_system": "Rhesus monkey", "test": "Unbound dose normalized AUC in rhesus monkey at 2 mg/kg, po", "type": "ADME, organism-based, Macaca mulatta", "details": "in vivo"}, "[37]": {"test": "Induction of phospholipidosis in human HepG2 cells", "type": "cell-based", "details": "read-out: A50"}, "[38]": {"target": "Sodium-dependent serotonin transporter (Homo sapiens, UniProt P31645)", "sequence (P31645 whole entry)": "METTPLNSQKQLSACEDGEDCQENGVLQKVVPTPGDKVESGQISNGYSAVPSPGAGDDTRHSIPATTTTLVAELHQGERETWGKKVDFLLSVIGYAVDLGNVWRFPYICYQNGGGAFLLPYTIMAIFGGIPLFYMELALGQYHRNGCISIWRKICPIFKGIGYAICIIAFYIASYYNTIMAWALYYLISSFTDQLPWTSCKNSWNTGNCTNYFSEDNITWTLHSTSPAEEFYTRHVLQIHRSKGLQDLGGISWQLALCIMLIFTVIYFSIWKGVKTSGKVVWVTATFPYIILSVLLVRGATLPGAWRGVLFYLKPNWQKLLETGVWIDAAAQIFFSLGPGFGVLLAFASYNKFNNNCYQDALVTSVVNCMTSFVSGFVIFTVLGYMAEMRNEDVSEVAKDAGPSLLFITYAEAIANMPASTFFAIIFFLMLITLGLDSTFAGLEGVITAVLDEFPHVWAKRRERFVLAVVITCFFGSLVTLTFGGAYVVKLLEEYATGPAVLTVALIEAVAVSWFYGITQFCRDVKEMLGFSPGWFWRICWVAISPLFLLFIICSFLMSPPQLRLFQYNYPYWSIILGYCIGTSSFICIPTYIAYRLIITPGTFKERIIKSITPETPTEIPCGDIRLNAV", "test": "Inhibition of SERT (unknown origin)"}, "[39]": {"test": "Stability in human hepatocytes assessed as parent compound remaining up to 60 mins", "type": "ADME, cell-based, Hepatocyte", "details": "read-out: Stability"}, "[40]": {"test": "Half life in rat at 1 mg/kg, iv or 2 mg/kg, po", "type": "ADME, organism-based", "details": "in vivo"}, "[41]": {"test": "Stability in dog hepatocytes assessed as parent compound remaining up to 60 mins", "type": "ADME, cell-based, Canis lupus familiaris, Hepatocyte", "details": "read-out: Stability"}, "[42]": {"test": "Oral bioavailability in rat 2 mg/kg", "type": "ADME, organism-based", "details": "in vivo"}, "[43]": {"target": "Beta-1 adrenergic receptor (Homo sapiens, UniProt P08588)", "test": "Activity at human beta1 adrenergic receptor"}, "Rattus norvegicus [44]": {"test_system": "Rattus norvegicus", "test": "Effect on nor-epinephrine level in rat brain at 10 mg/kg, po by microdialysis method", "type": "ADME, organism-based", "details": "in vivo"}}, "data": [{"smiles": "O=C(c1ccc(C[C@@H]2CC[C@H]([C@H](O)c3ccccc3)N2)cc1)N1CCN(Cc2nnn(CC(F)(F)F)n2)CC1", "values": [{"measurement": "fAUC/dose", "setting": "Canis familiaris [1]", "result": 1.2, "unit": "µM·h/mg/kg"}, {"measurement": "bioavailability", "setting": "[2]", "result": 100, "unit": "%"}, {"measurement": "half-life", "setting": "[3]", "result": 6.9, "unit": "h"}, {"measurement": "remaining at 0.75 h", "setting": "[4]", "result": 19, "unit": "%"}, {"measurement": "bioavailability", "setting": "[5]", "result": 5.4, "unit": "%"}, {"measurement": "fraction unbound", "setting": "[6]", "result": 0.65}, {"measurement": "fold change (FC)", "setting": "Rattus norvegicus [7]", "result": 2}, {"measurement": "remaining at 0.75 h", "setting": "[8]", "result": 42, "unit": "%"}, {"measurement": "clearance", "setting": "[9]", "result": 22, "unit": "mL/min/kg"}, {"measurement": "IC50", "setting": "[10]", "result": "> 30", "unit": "µM"}, {"measurement": "EC50", "setting": "[11]", "result": 0.627, "unit": "µM"}, {"measurement": "AUC/dose", "setting": "Rattus norvegicus [12]", "result": 0.14, "unit": "µM·h/mg/kg"}, {"measurement": "remaining at 0.75 h", "setting": "[13]", "result": 71, "unit": "%"}, {"measurement": "Vd", "setting": "[14]", "result": 11, "unit": "L/kg"}, {"measurement": "Vd", "setting": "[15]", "result": 17, "unit": "L/kg"}, {"measurement": "fAUC/dose", "setting": "Rattus norvegicus [16]", "result": 0.09, "unit": "µM·h/mg/kg"}, {"measurement": "fraction unbound", "setting": "[17]", "result": 0.44}, {"measurement": "half-life", "setting": "[18]", "result": 6.5, "unit": "h"}, {"measurement": "CL free", "setting": "Canis familiaris [19]", "result": 35, "unit": "mL/min/kg"}, {"measurement": "EC50", "setting": "Rattus norvegicus [20]", "result": 4.5, "unit": "µM"}, {"measurement": "clearance", "setting": "[21]", "result": 19, "unit": "mL/min/kg"}, {"measurement": "AUC/dose", "setting": "Canis familiaris [22]", "result": 1.9, "unit": "µM·h/mg/kg"}, {"measurement": "remaining at 1 h", "setting": "[23]", "result": 50, "unit": "%"}, {"measurement": "IC50", "setting": "[24]", "result": 29.9, "unit": "µM"}, {"measurement": "IC50", "setting": "[25]", "result": "> 20", "unit": "µM"}, {"measurement": "Vd", "setting": "[26]", "result": 5.8, "unit": "L/kg"}, {"measurement": "CL free", "setting": "Rhesus monkey [27]", "result": 43, "unit": "mL/min/kg"}, {"measurement": "clearance", "setting": "[28]", "result": 98, "unit": "mL/min/kg"}, {"measurement": "fraction unbound", "setting": "[29]", "result": 0.63}, {"measurement": "AUC/dose", "setting": "Rhesus monkey [30]", "result": 0.09, "unit": "µM·h/mg/kg"}, {"measurement": "remaining at 0.75 h", "setting": "[31]", "result": 85, "unit": "%"}, {"measurement": "CL free", "setting": "Rattus norvegicus [32]", "result": 151, "unit": "mL/min/kg"}, {"measurement": "Emax", "setting": "[33]", "result": 98, "unit": "%"}, {"measurement": "remaining at 1 h", "setting": "[34]", "result": 73, "unit": "%"}, {"measurement": "EC50", "setting": "[35]", "result": 0.0019, "unit": "µM"}, {"measurement": "fAUC/dose", "setting": "Rhesus monkey [36]", "result": 0.04, "unit": "µM·h/mg/kg"}, {"measurement": "AC50", "setting": "[37]", "result": 72, "unit": "µM"}, {"measurement": "IC50", "setting": "[38]", "result": "> 10", "unit": "µM"}, {"measurement": "remaining at 1 h", "setting": "[39]", "result": 92, "unit": "%"}, {"measurement": "half-life", "setting": "[40]", "result": 2.8, "unit": "h"}, {"measurement": "remaining at 1 h", "setting": "[41]", "result": 100, "unit": "%"}, {"measurement": "bioavailability", "setting": "[42]", "result": 46, "unit": "%"}, {"measurement": "IC50", "setting": "[43]", "result": "> 20", "unit": "µM"}, {"measurement": "Activity", "setting": "Rattus norvegicus [44]", "result": "Non-Toxic"}]}]}
